Measurements taken from ChEMBL document CHEMBL4014272, “Design, synthesis, biological evaluation, molecular docking and QSAR studies of 2,4-dimethylacridones as anticancer agents” (Eur J Med Chem, 2017).

Tests used:
ABCB1 (P-glycoprotein) = ABCB1 (P-glycoprotein) (Homo sapiens, UniProt P08183); assay: Displacement of [3H]-azidopine from ABCB1 in human KBV1 cell membranes at IC50 incubated for 20 mins in dark followed by irradiation of UV-light measured after 20 mins by SDS-PAGE based autoradiography relative to control; details: probe [3H]-azidopine
MCF7 = assay: Growth inhibition of human MCF7 cells after 48 hrs by SRB assay; format: functional, cell-based; details: MCF7, 48 h
Procedure, shortened: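 MCF-7 cells in RPMI 1640 with glutamine and 10% fetal calf serum, 37 °C, 5% CO2. Log-phase cells plated, attached 24 h, then exposed to varying compound concentrations for 48 h; ethanol vehicle controls. Survival by SRB, absorbance 540 nm versus control; each dilution in triplicate, IC50 from mean of triplicates.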

NCI/ADR-RES = assay: Growth inhibition of human MCF7/ADR cells after 48 hrs by SRB assay; format: functional, cell-based
Procedure, shortened: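 Doxorubicin-selected MCF-7/ADR cells maintained under doxorubicin, grown in RPMI 1640 with glutamine and 10% fetal calf serum, 37 °C, 5% CO2. Log-phase cells plated, attached 24 h, exposed to varying compound concentrations for 48 h; ethanol vehicle controls. Survival by SRB absorbance versus control; triplicate readings averaged for IC50.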

[1] = biological target: ATP-dependent translocase ABCB1 (Homo sapiens, UniProt P08183); assay: Inhibition of ABCB1 in human MCF7/ADR cells assessed as potentiation of vinblastine-induced cytotoxicity at IC10 after 7 days by SRB assay relative to vinblastine alone; format: cell-based; details: 168 h
Procedure, shortened: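 Doxorubicin-maintained MCF-7/ADR cells given vinblastine (0-100 nM, continuous 7 days per results text; methods state 0-15 nM for 48 h) alone or with modulator at its IC10. Survival by SRB versus ethanol vehicle control; vinblastine IC50 with modulator compared to vinblastine alone; triplicates averaged.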

Sequence of ABCB1 (P-glycoprotein) (P08183 whole entry): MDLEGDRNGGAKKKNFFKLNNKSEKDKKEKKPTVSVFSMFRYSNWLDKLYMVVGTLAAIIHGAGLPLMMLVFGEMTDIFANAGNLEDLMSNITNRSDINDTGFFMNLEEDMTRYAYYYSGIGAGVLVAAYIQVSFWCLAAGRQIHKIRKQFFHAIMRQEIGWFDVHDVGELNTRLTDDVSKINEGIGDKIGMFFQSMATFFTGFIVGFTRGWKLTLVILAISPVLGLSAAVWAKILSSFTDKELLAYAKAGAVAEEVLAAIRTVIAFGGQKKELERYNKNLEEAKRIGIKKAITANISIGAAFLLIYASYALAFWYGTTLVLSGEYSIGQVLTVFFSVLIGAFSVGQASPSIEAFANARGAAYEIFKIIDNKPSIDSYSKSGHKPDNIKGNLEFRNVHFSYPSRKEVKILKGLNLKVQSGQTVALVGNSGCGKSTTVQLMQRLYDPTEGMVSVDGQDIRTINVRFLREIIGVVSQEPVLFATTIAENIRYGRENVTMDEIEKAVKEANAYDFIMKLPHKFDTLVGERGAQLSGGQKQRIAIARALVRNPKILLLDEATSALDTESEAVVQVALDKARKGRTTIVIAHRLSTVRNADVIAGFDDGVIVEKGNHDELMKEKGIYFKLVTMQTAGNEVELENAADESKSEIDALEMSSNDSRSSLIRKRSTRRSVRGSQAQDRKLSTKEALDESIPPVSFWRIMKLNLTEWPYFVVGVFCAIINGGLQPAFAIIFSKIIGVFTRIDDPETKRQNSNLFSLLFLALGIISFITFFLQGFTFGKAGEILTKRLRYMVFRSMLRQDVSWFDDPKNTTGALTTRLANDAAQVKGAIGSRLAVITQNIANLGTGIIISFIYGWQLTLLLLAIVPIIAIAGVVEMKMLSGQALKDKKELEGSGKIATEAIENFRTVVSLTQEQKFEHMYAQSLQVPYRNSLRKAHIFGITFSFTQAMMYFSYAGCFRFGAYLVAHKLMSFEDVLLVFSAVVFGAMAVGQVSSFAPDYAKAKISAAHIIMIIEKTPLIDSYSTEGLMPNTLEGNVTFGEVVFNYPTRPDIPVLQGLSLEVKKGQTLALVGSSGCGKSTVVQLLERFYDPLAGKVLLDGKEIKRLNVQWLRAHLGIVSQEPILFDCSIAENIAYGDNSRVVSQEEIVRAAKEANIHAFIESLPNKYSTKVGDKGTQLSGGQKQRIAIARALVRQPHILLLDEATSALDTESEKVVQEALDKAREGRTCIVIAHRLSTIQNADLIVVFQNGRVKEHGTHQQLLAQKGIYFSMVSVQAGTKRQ
Sequence of ATP-dependent translocase ABCB1 (P08183 whole entry): as above

SMILES | inhibition at 20 min (ABCB1 (P-glycoprotein)) [%] | IC50 (MCF7) [µM] | IC50 (NCI/ADR-RES) [µM] | fold change (FC) [1] | inhibition (INH) [1]
COc1ccc(CCN(C)CCCC(C#N)(c2ccc(OC)c(OC)c2)C(C)C)cc1OC (stereo unspecified) [VERAPAMIL] | 61 |  |  |  | 
CC[C@]1(O)C[C@@H]2CN(CCc3c([nH]c4ccccc34)[C@@](C(=O)OC)(c3cc4c(cc3OC)N(C)[C@H]3[C@@](O)(C(=O)OC)[C@H](OC(C)=O)[C@]5(CC)C=CCN6CC[C@]43[C@@H]65)C2)C1 [VINBLASTINE] |  | 0.003 to 0.0032 | 0.0106 to 0.0693 |  | 
Cc1cc(C)c2c(c1)c(=O)c1ccccc1n2CCCCN1CCOCC1 | 36 | 20 | 21.8 |  | Active
Cc1cc(C)c2c(c1)c(=O)c1ccccc1n2CCCN1CCOCC1 | 26 | 59.2 | 65.3 | 6.4 | 
Cc1cc(C)c2c(c1)c(=O)c1ccccc1n2CCCN1CCCCC1 | 34 | 58 | 61.7 | 7.17 | 
Cc1cc(C)c2c(c1)c(=O)c1ccccc1n2CCCCN1CCN(CCO)CC1 | 58 | 2 | 2.56 |  | Active
Cc1cc(C)c2c(c1)c(=O)c1ccccc1n2CCCN1CCN(CCO)CC1 | 52 | 12 | 15.1 | 16.74 | 
Cc1cc(C)c2c(c1)c(=O)c1ccccc1n2CCCN1CCN(C)CC1 | 46 | 50.2 | 53.5 | 4.75 | 
COc1cccc2c1C(=O)c1c(O)c3c(c(O)c1C2=O)C[C@@](O)(C(C)=O)C[C@@H]3O[C@H]1C[C@H](N)[C@H](O)[C@H](C)O1 [DAUNORUBICIN] |  |  | 7.12 |  | 
Cc1cc(C)c2c(c1)c(=O)c1ccccc1n2CCCCN1CCCCC1 | 42 | 30.1 | 36.3 |  | 
Cc1cc(C)c2[nH]c3ccccc3c(=O)c2c1 | 33 | 79 | 82.1 | 1.4 | 

Second part, led by results:

inhibition at 20 min (ABCB1 (P-glycoprotein)) [%] | IC50 (MCF7) [µM] | SMILES | IC50 (NCI/ADR-RES) [µM] | fold change (FC) [1] | inhibition (INH) [1]
40 | 19.1 | Cc1cc(C)c2c(c1)c(=O)c1ccccc1n2CCCN(CCO)CCO | 22.8 | 9.7 | 
54 | 8.3 | CCN(CC)CCCCn1c2ccccc2c(=O)c2cc(C)cc(C)c21 | 9.1 |  | Active
43 | 14.5 | Cc1cc(C)c2c(c1)c(=O)c1ccccc1n2CCCCN1CCN(C)CC1 | 16.2 |  | 
36 |  | Cc1cc(C)c2c(c1)c(=O)c1ccccc1n2CCCCCl |  |  | 
36 | 29.1 | CCN(CC)CCCn1c2ccccc2c(=O)c2cc(C)cc(C)c21 | 34.2 | 10.48 | 
28 |  | Cc1cc(C)c2c(c1)c(=O)c1ccccc1n2CCCCl |  |  | 
55 | 4 | Cc1cc(C)c2c(c1)c(=O)c1ccccc1n2CCCCN(CCO)CCO | 5.21 |  | Active
